Assay results: ChEMBL document CHEMBL1240526, “Development of a new epidermal growth factor receptor positron emission tomography imaging agent based on the 3-cyanoquinoline core: synthesis and biological evaluation” (Bioorg Med Chem, 2010)

Columns and labels:
[1] = Metabolic stability in mouse liver assessed as compound remaining at 3.7 MBq after 2 mins; type: ADME, tissue-based; settings: read-out: Stability
Procedure, shortened: (§1)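 Non-tumor-bearing mice received 3.7 MBq of the ¹⁸F tracer iv. Plasma and liver were collected at 2, 30 and 60 min and snap-frozen. Samples were extracted in ice-cold MeOH (liver homogenized), centrifuged at 4 °C, then dried, filtered and run on radio-HPLC. Parent fraction = parent peak over total chromatogram radioactivity; plasma extraction efficiency 83.5%. Mean of three studies per time point.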

[2] = Metabolic stability in mouse liver assessed as compound remaining at 3.7 MBq after 30 mins; type: ADME, tissue-based; settings: read-out: Stability; procedure, shortened: as §1
[3] = Metabolic stability in mouse liver assessed as compound remaining at 3.7 MBq after 60 mins; type: ADME, tissue-based; settings: read-out: Stability; procedure, shortened: as §1
[4] = Metabolic stability in mouse plasma assessed as compound remaining at 3.7 MBq after 2 mins; type: ADME, cell-free; settings: read-out: Stability; procedure, shortened: as §1
[5] = Metabolic stability in mouse plasma assessed as compound remaining at 3.7 MBq after 30 mins; type: ADME, cell-free; settings: read-out: Stability; procedure, shortened: as §1
[6] = Metabolic stability in mouse plasma assessed as compound remaining at 3.7 MBq after 60 mins; type: ADME, cell-free; settings: read-out: Stability; procedure, shortened: as §1
[7] = Biodistribution in human A431 cell xenografted nu/nu BALB/c mouse plasma at 3.7 MBq after 60 mins; type: ADME, organism-based, A-431; settings: in vivo, 1 h
Blood = assay: Biodistribution in human A431 cell xenografted nu/nu BALB/c mouse blood at 3.7 MBq after 60 mins; type: ADME, organism-based, A-431; settings: in vivo, 1 h
Heart = assay: Biodistribution in human A431 cell xenografted nu/nu BALB/c mouse heart at 3.7 MBq after 60 mins; type: ADME, organism-based, A-431; settings: in vivo, 1 h
[8] = Biodistribution in human A431 cell xenografted nu/nu BALB/c mouse tumor at 3.7 MBq after 60 mins; type: ADME, organism-based, Neoplasm, A-431; settings: in vivo, 1 h
Muscle tissue = assay: Biodistribution in human A431 cell xenografted nu/nu BALB/c mouse muscle at 3.7 MBq after 60 mins; type: ADME, organism-based, A-431; settings: in vivo, 1 h
Bone = assay: Biodistribution in human A431 cell xenografted nu/nu BALB/c mouse bone at 3.7 MBq after 60 mins; type: ADME, organism-based, Bone element, A-431; settings: in vivo, 1 h
Brain = assay: Biodistribution in human A431 cell xenografted nu/nu BALB/c mouse brain at 3.7 MBq after 60 mins; type: ADME, organism-based, A-431; settings: in vivo, 1 h
Lung = assay: Biodistribution in human A431 cell xenografted nu/nu BALB/c mouse lung at 3.7 MBq after 60 mins; type: ADME, organism-based, A-431; settings: in vivo, 1 h
[9] = Biodistribution in human A431 cell xenografted nu/nu BALB/c mouse liver at 3.7 MBq after 60 mins; type: ADME, organism-based, A-431; settings: in vivo, 1 h
[10] = Biodistribution in human A431 cell xenografted nu/nu BALB/c mouse gallbladder at 3.7 MBq after 60 mins; type: ADME, organism-based, Gall bladder, A-431; settings: in vivo, 1 h
Stomach [11] = assay: Biodistribution in human A431 cell xenografted nu/nu BALB/c mouse full stomach at 3.7 MBq after 60 mins; type: ADME, organism-based, A-431; settings: in vivo, 1 h
Stomach [12] = assay: Biodistribution in human A431 cell xenografted nu/nu BALB/c mouse empty stomach at 3.7 MBq after 60 mins; type: ADME, organism-based, A-431; settings: in vivo, 1 h
Duodenum [13] = assay: Biodistribution in human A431 cell xenografted nu/nu BALB/c mouse full duodenum at 3.7 MBq after 60 mins; type: ADME, organism-based, A-431; settings: in vivo, 1 h
Duodenum [14] = assay: Biodistribution in human A431 cell xenografted nu/nu BALB/c mouse empty duodenum at 3.7 MBq after 60 mins; type: ADME, organism-based, A-431; settings: in vivo, 1 h
Jejunum [15] = assay: Biodistribution in human A431 cell xenografted nu/nu BALB/c mouse full jejunum at 3.7 MBq after 60 mins; type: ADME, organism-based, A-431; settings: in vivo, 1 h
Jejunum [16] = assay: Biodistribution in human A431 cell xenografted nu/nu BALB/c mouse empty jejunum at 3.7 MBq after 60 mins; type: ADME, organism-based, A-431; settings: in vivo, 1 h
[17] = Biodistribution in human A431 cell xenografted nu/nu BALB/c mouse full caecum at 3.7 MBq after 60 mins; type: ADME, organism-based, A-431; settings: in vivo, 1 h
[18] = Biodistribution in human A431 cell xenografted nu/nu BALB/c mouse empty caecum at 3.7 MBq after 60 mins; type: ADME, organism-based, A-431; settings: in vivo, 1 h
Colon [19] = assay: Biodistribution in human A431 cell xenografted nu/nu BALB/c mouse full colon at 3.7 MBq after 60 mins; type: ADME, organism-based, A-431; settings: in vivo, 1 h
Colon [20] = assay: Biodistribution in human A431 cell xenografted nu/nu BALB/c mouse empty colon at 3.7 MBq after 60 mins; type: ADME, organism-based, A-431; settings: in vivo, 1 h
Spleen = assay: Biodistribution in human A431 cell xenografted nu/nu BALB/c mouse spleen at 3.7 MBq after 60 mins; type: ADME, organism-based, A-431; settings: in vivo, 1 h
Kidney = assay: Biodistribution in human A431 cell xenografted nu/nu BALB/c mouse kidney at 3.7 MBq after 60 mins; type: ADME, organism-based, A-431; settings: in vivo, 1 h
[21] = Biodistribution in human A431 cell xenografted nu/nu BALB/c mouse urine at 3.7 MBq after 60 mins; type: ADME, organism-based, A-431; settings: in vivo, 1 h
[22] = target: Epidermal growth factor receptor (Homo sapiens, UniProt P00533); assay: Inhibition of EGFR autophosphorylation in human A431 cells; type: cell-based, A-431
Chain of Epidermal growth factor receptor (P00533 whole entry): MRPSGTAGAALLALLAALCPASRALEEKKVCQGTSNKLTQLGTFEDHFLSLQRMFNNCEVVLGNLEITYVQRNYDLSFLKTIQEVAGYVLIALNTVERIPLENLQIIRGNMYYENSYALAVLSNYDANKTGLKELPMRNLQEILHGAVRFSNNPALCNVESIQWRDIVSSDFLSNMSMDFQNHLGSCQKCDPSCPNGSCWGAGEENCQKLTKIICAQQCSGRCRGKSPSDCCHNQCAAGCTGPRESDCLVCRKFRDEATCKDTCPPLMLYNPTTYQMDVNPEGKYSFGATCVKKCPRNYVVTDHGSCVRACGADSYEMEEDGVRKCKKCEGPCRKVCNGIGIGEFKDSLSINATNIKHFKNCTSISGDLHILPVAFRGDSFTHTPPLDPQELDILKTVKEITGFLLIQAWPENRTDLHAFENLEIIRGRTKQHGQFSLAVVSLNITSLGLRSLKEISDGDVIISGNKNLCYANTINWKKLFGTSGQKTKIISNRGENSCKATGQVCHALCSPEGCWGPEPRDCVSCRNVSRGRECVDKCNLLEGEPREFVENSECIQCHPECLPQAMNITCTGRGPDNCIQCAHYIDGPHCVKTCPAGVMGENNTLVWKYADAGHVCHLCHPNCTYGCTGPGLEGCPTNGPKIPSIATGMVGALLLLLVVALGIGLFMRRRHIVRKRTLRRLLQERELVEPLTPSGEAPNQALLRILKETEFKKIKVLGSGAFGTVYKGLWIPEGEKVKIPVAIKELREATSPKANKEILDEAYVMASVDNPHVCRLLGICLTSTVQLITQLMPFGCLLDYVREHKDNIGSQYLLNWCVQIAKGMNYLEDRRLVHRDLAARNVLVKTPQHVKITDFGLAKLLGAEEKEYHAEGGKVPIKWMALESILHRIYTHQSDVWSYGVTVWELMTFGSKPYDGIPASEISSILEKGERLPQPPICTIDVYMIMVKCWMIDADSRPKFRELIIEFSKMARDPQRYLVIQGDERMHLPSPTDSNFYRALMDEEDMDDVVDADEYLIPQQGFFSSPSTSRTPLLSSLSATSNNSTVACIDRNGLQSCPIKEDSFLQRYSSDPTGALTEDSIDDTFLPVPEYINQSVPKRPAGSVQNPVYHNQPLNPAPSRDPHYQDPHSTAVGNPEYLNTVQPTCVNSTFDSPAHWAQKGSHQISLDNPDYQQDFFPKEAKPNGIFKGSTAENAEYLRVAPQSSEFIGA

Work on `CCOc1cc2ncc(C#N)c(Nc3ccc(F)c(Cl)c3)c2cc1NC(=O)/C=C/CNCc1cn(CCF)nn1` yielded a remaining at 2 min [1] of 95%, a remaining at 0.5 h [2] of 85.1% and a remaining at 1 h [3] of 75.5%. The remaining at 2 min [4] was 98.9%, the remaining at 0.5 h [5] was 62.8% and the remaining at 1 h [6] was 49.8%. It also gave a Drug uptake [7] of 0.027 % ID/g, a Drug uptake (Blood) of 0.022 % ID/g and a Drug uptake (Heart) of 0.041 % ID/g. It also gave a Drug uptake [8] of 0.082 % ID/g, a Drug uptake (Muscle tissue) of 0.018 % ID/g and a Drug uptake (Bone) of 0.031 % ID/g. For the same molecule, the Drug uptake (Brain) was 0.006 % ID/g, the Drug uptake (Lung) was 0.138 % ID/g and the Drug uptake [9] was 0.392 % ID/g. It also gave a Drug uptake [10] of 8.561 % ID/g, a Drug uptake (Stomach [11]) of 1.341 % ID/g and a Drug uptake (Stomach [12]) of 0.215 % ID/g. For the same molecule, the Drug uptake (Duodenum [13]) was 1.987 % ID/g, the Drug uptake (Duodenum [14]) was 1.453 % ID/g and the Drug uptake (Jejunum [15]) was 0.489 % ID/g. For the same molecule, the Drug uptake (Jejunum [16]) was 0.344 % ID/g, the Drug uptake [17] was 0.161 % ID/g and the Drug uptake [18] was 0.068 % ID/g. The Drug uptake (Colon [19]) was 0.236 % ID/g, the Drug uptake (Colon [20]) was 0.197 % ID/g and the Drug uptake (Spleen) was 0.211 % ID/g. The Drug uptake (Kidney) was 0.711 % ID/g and the Drug uptake [21] was 0.151 % ID/g.
In the case of `Nc1cc2ncnc(Nc3cccc(Br)c3)c2cc1N`, the IC50 [22] is reported as greater than 1000 nM.
